# Legend:
# Type in all cases: functional
# Acinetobacter baumannii [1] = experiment: Antimicrobial activity against Acinetobacter baumannii isolate 30 harboring GyrA Ser83-Leu mutation at pH 5.8
# Outline: (§1)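 MIC by agar dilution on Mueller-Hinton agar acidified to pH 5.8 with HCl before antibiotic-containing plates were poured. Agar pH was rechecked once the agar had solidified. Isolates had characterized gyrA/parC genes. Plates for both drugs were made the same day from fresh media, and MICs were read in parallel with the standard-pH set.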
# Acinetobacter baumannii [2] = experiment: Antimicrobial activity against Acinetobacter baumannii isolate 41 harboring GyrA Ser83-Leu mutation at pH 5.8
# Outline: (§2)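 Agar dilution MIC on Mueller-Hinton agar. For the acidic condition, HCl was added to bring the agar to pH 5.8 before pouring the antibiotic plates, and the pH was checked after the agar set. The standard condition was pH 7.2. Both drugs' plates were made the same day from fresh medium, and MICs were read at the same time.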
# Acinetobacter baumannii [3] = experiment: Antimicrobial activity against Acinetobacter baumannii isolate 59 harboring GyrA Ser83-Leu and ParC Glu84-Lys mutation at pH 5.8
# Outline: (§3)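 Agar dilution MIC on Mueller-Hinton agar acidified to pH 5.8 with HCl before the antibiotic-containing plates were poured. Agar pH was checked after solidifying. Plates were made the same day from fresh medium. Both fluoroquinolones were tested simultaneously against A. baumannii isolates with characterized gyrA/parC genes. MICs are in μg/ml.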
# Acinetobacter baumannii [4] = experiment: Antimicrobial activity against Acinetobacter baumannii isolate 33 harboring GyrA Ser83-Leu mutation at pH 5.8; outline: as §2
# Acinetobacter baumannii [5] = experiment: Antimicrobial activity against Acinetobacter baumannii isolate 25 harboring GyrA Ser83-Leu mutation at pH 5.8; outline: as §1
# Acinetobacter baumannii [6] = experiment: Antimicrobial activity against Acinetobacter baumannii isolate 32 harboring GyrA Ser83-Leu mutation at pH 5.8; outline: as §2
# Acinetobacter baumannii [7] = experiment: Antimicrobial activity against Acinetobacter baumannii isolate 31 harboring GyrA Ser83-Leu mutation at pH 7.2
# Outline: (§4)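 MIC by agar dilution on Mueller-Hinton agar under standard conditions (pH 7.2), against isolates with characterized gyrA/parC genes. Agar pH was checked after solidifying. Plates for both drugs were prepared the same day from freshly made media, and MICs were determined simultaneously with the pH 5.8 set.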
# Acinetobacter baumannii [8] = experiment: Antimicrobial activity against Acinetobacter baumannii isolate 36 harboring GyrA Ser83-Leu mutation at pH 5.8; outline: as §2
# Acinetobacter baumannii [9] = experiment: Antimicrobial activity against adeB overexpressing Acinetobacter baumannii isolate 67 harboring GyrA Ser83-Leu and ParC Ser80-Leu mutation at pH 7.2
# Outline: (§5)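 Agar dilution MIC on Mueller-Hinton agar under standard conditions (pH 7.2). Antibiotic-containing plates were made the same day from freshly prepared medium. Agar pH was checked after solidifying. Both fluoroquinolones were tested simultaneously against A. baumannii isolates with characterized gyrA/parC genes. MICs are in μg/ml.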
# Acinetobacter baumannii [10] = experiment: Antimicrobial activity against Acinetobacter baumannii isolate 27 harboring GyrA Ser83-Leu mutation at pH 5.8; outline: as §1
# Acinetobacter baumannii [11] = experiment: Antimicrobial activity against Acinetobacter baumannii isolate 66 harboring GyrA Ser83-Leu mutation at pH 5.8; outline: as §3
# Acinetobacter baumannii [12] = experiment: Antimicrobial activity against Acinetobacter baumannii isolate 1 at pH 5.8; outline: as §1
# Acinetobacter baumannii [13] = experiment: Antimicrobial activity against Acinetobacter baumannii isolate 28 harboring GyrA Ser83-Leu mutation at pH 5.8; outline: as §1
# Acinetobacter baumannii [14] = experiment: Antimicrobial activity against Acinetobacter baumannii isolate 1 at pH 7.2; outline: as §4
# Acinetobacter baumannii [15] = experiment: Antimicrobial activity against Acinetobacter baumannii isolate 43 harboring GyrA Ser83-Leu mutation at pH 7.2; outline: as §2
# Acinetobacter baumannii [16] = experiment: Antimicrobial activity against Acinetobacter baumannii isolate 13 at pH 7.2; outline: as §4
# Acinetobacter baumannii [17] = experiment: Antimicrobial activity against Acinetobacter baumannii isolate 54 harboring GyrA Ser83-Leu and ParC Ser80-Leu mutation at pH 5.8; outline: as §2
# Acinetobacter baumannii [18] = experiment: Antimicrobial activity against Acinetobacter baumannii isolate 18 at pH 5.8; outline: as §1
# Acinetobacter baumannii [19] = experiment: Antimicrobial activity against Acinetobacter baumannii isolate 51 harboring GyrA Ser83-Leu and ParC Ser80-Leu mutation at pH 5.8; outline: as §2
# Acinetobacter baumannii [20] = experiment: Antimicrobial activity against Acinetobacter baumannii isolate 62 harboring GyrA Ser83-Leu and ParC Ser80-Leu mutation at pH 5.8; outline: as §3
# Acinetobacter baumannii [21] = experiment: Antimicrobial activity against Acinetobacter baumannii isolate 31 harboring GyrA Ser83-Leu mutation at pH 5.8; outline: as §1
# Acinetobacter baumannii [22] = experiment: Antimicrobial activity against Acinetobacter baumannii isolate 64 harboring GyrA Ser83-Leu and ParC Ser80-Leu mutation at pH 7.2; outline: as §5
# Acinetobacter baumannii [23] = experiment: Antimicrobial activity against Acinetobacter baumannii isolate 8 at pH 7.2; outline: as §5
# Acinetobacter baumannii [24] = experiment: Antimicrobial activity against Acinetobacter baumannii isolate 24 harboring GyrA Ser83-Leu mutation at pH 5.8; outline: as §1
# Acinetobacter baumannii [25] = experiment: Antimicrobial activity against Acinetobacter baumannii isolate 57 harboring GyrA Ser83-Leu and ParC Ser80-Phe mutation at pH 5.8; outline: as §3
# Acinetobacter baumannii [26] = experiment: Antimicrobial activity against Acinetobacter baumannii isolate 21 harboring GyrA Ser83-Leu mutation at pH 5.8; outline: as §1
# Acinetobacter baumannii [27] = experiment: Antimicrobial activity against Acinetobacter baumannii isolate 16 at pH 7.2; outline: as §4
# Acinetobacter baumannii [28] = experiment: Antimicrobial activity against Acinetobacter baumannii isolate 57 harboring GyrA Ser83-Leu and ParC Ser80-Phe mutation at pH 7.2; outline: as §5
# Acinetobacter baumannii [29] = experiment: Antimicrobial activity against Acinetobacter baumannii isolate 9 at pH 7.2; outline: as §5
# Acinetobacter baumannii [30] = experiment: Antimicrobial activity against Acinetobacter baumannii isolate 27 harboring GyrA Ser83-Leu mutation at pH 7.2; outline: as §4
# Acinetobacter baumannii [31] = experiment: Antimicrobial activity against Acinetobacter baumannii isolate 52 harboring GyrA Ser83-Leu and ParC Ser80-Leu mutation at pH 5.8; outline: as §2
# Acinetobacter baumannii [32] = experiment: Antimicrobial activity against Acinetobacter baumannii isolate 14 at pH 5.8; outline: as §1
# Acinetobacter baumannii [33] = experiment: Antimicrobial activity against Acinetobacter baumannii isolate 29 harboring GyrA Ser83-Leu mutation at pH 7.2; outline: as §4
# Acinetobacter baumannii [34] = experiment: Antimicrobial activity against Acinetobacter baumannii isolate 3 at pH 7.2; outline: as §4
# Acinetobacter baumannii [35] = experiment: Antimicrobial activity against Acinetobacter baumannii isolate 5 at pH 5.8; outline: as §2
# Acinetobacter baumannii [36] = experiment: Antimicrobial activity against Acinetobacter baumannii isolate 7 at pH 5.8; outline: as §3
# Acinetobacter baumannii [37] = experiment: Antimicrobial activity against Acinetobacter baumannii isolate 56 harboring GyrA Ser83-Leu and ParC Ser80-Leu mutation at pH 7.2; outline: as §5
# Acinetobacter baumannii [38] = experiment: Antimicrobial activity against Acinetobacter baumannii isolate 37 harboring GyrA Ser83-Leu mutation at pH 5.8; outline: as §2
# Acinetobacter baumannii [39] = experiment: Antimicrobial activity against Acinetobacter baumannii isolate 50 harboring GyrA Ser83-Leu and ParC Ser80-Leu mutation at pH 7.2; outline: as §2
# Acinetobacter baumannii [40] = experiment: Antimicrobial activity against Acinetobacter baumannii isolate 47 harboring GyrA Ser83-Leu and ParC Ser80-Phe mutation at pH 5.8; outline: as §2
# Acinetobacter baumannii [41] = experiment: Antimicrobial activity against Acinetobacter baumannii isolate 43 harboring GyrA Ser83-Leu mutation at pH 5.8; outline: as §2
# Acinetobacter baumannii [42] = experiment: Antimicrobial activity against adeB overexpressing Acinetobacter baumannii isolate 68 harboring GyrA Ser83-Leu and ParC Ser80-Leu mutation at pH 5.8; outline: as §3
structure (smiles),measurement,setting,value
N#Cc1c(N2C[C@@H]3NCCO[C@H]3C2)c(F)cc2c(=O)c(C(=O)O)cn(C3CC3)c12 [FINAFLOXACIN],MIC,Acinetobacter baumannii [1],0.5 µg/mL
same,MIC,Acinetobacter baumannii [2],2 µg/mL
same,MIC,Acinetobacter baumannii [3],8 µg/mL
same,MIC,Acinetobacter baumannii [4],1 µg/mL
same,MIC,Acinetobacter baumannii [5],2 µg/mL
same,MIC,Acinetobacter baumannii [6],1 µg/mL
same,MIC,Acinetobacter baumannii [7],16 µg/mL
same,MIC,Acinetobacter baumannii [8],2 µg/mL
same,MIC,Acinetobacter baumannii [9],64 µg/mL
same,MIC,Acinetobacter baumannii [10],1 µg/mL
same,MIC,Acinetobacter baumannii [11],2 µg/mL
same,MIC,Acinetobacter baumannii [12],0.06 µg/mL
same,MIC,Acinetobacter baumannii [13],1 µg/mL
same,MIC,Acinetobacter baumannii [14],0.12 µg/mL
same,MIC,Acinetobacter baumannii [15],16 µg/mL
same,MIC,Acinetobacter baumannii [16],1 µg/mL
same,MIC,Acinetobacter baumannii [17],4 µg/mL
same,MIC,Acinetobacter baumannii [18],0.12 µg/mL
same,MIC,Acinetobacter baumannii [19],2 µg/mL
same,MIC,Acinetobacter baumannii [20],8 µg/mL
same,MIC,Acinetobacter baumannii [21],1 µg/mL
same,MIC,Acinetobacter baumannii [22],64 µg/mL
same,MIC,Acinetobacter baumannii [23],0.25 µg/mL
same,MIC,Acinetobacter baumannii [24],2 µg/mL
same,MIC,Acinetobacter baumannii [25],4 µg/mL
same,MIC,Acinetobacter baumannii [26],0.25 µg/mL
same,MIC,Acinetobacter baumannii [27],1 µg/mL
same,MIC,Acinetobacter baumannii [28],32 µg/mL
same,MIC,Acinetobacter baumannii [29],0.25 µg/mL
same,MIC,Acinetobacter baumannii [30],16 µg/mL
same,MIC,Acinetobacter baumannii [31],2 µg/mL
same,MIC,Acinetobacter baumannii [32],0.25 µg/mL
same,MIC,Acinetobacter baumannii [33],32 µg/mL
same,MIC,Acinetobacter baumannii [34],0.12 µg/mL
same,MIC,Acinetobacter baumannii [35],0.06 µg/mL
same,MIC,Acinetobacter baumannii [36],0.06 µg/mL
same,MIC,Acinetobacter baumannii [37],32 µg/mL
same,MIC,Acinetobacter baumannii [38],2 µg/mL
same,MIC,Acinetobacter baumannii [39],16 µg/mL
same,MIC,Acinetobacter baumannii [40],4 µg/mL
same,MIC,Acinetobacter baumannii [41],2 µg/mL
same,MIC,Acinetobacter baumannii [42],4 µg/mL
O=C(O)c1cn(C2CC2)c2cc(N3CCNCC3)c(F)cc2c1=O [CIPROFLOXACIN],MIC,Acinetobacter baumannii [1],32 µg/mL
same,MIC,Acinetobacter baumannii [2],> 128 µg/mL
same,MIC,Acinetobacter baumannii [3],> 128 µg/mL
same,MIC,Acinetobacter baumannii [4],128 µg/mL
same,MIC,Acinetobacter baumannii [5],32 µg/mL
same,MIC,Acinetobacter baumannii [6],32 µg/mL
same,MIC,Acinetobacter baumannii [7],8 µg/mL
same,MIC,Acinetobacter baumannii [8],128 µg/mL
same,MIC,Acinetobacter baumannii [9],> 128 µg/mL
same,MIC,Acinetobacter baumannii [10],32 µg/mL
same,MIC,Acinetobacter baumannii [11],128 µg/mL
same,MIC,Acinetobacter baumannii [12],2 µg/mL
same,MIC,Acinetobacter baumannii [13],32 µg/mL
same,MIC,Acinetobacter baumannii [14],0.06 µg/mL
same,MIC,Acinetobacter baumannii [15],32 µg/mL
same,MIC,Acinetobacter baumannii [16],0.5 µg/mL
same,MIC,Acinetobacter baumannii [17],> 128 µg/mL
same,MIC,Acinetobacter baumannii [18],8 µg/mL
same,MIC,Acinetobacter baumannii [19],> 128 µg/mL
same,MIC,Acinetobacter baumannii [20],> 128 µg/mL
same,MIC,Acinetobacter baumannii [21],32 µg/mL
same,MIC,Acinetobacter baumannii [22],> 128 µg/mL
same,MIC,Acinetobacter baumannii [23],0.25 µg/mL
same,MIC,Acinetobacter baumannii [24],32 µg/mL
same,MIC,Acinetobacter baumannii [25],> 128 µg/mL
same,MIC,Acinetobacter baumannii [26],32 µg/mL
same,MIC,Acinetobacter baumannii [27],1 µg/mL
same,MIC,Acinetobacter baumannii [28],128 µg/mL
same,MIC,Acinetobacter baumannii [29],0.25 µg/mL
same,MIC,Acinetobacter baumannii [30],4 µg/mL
same,MIC,Acinetobacter baumannii [31],> 128 µg/mL
same,MIC,Acinetobacter baumannii [32],4 µg/mL
same,MIC,Acinetobacter baumannii [33],4 µg/mL
same,MIC,Acinetobacter baumannii [34],0.12 µg/mL
same,MIC,Acinetobacter baumannii [35],2 µg/mL
same,MIC,Acinetobacter baumannii [36],2 µg/mL
same,MIC,Acinetobacter baumannii [37],128 µg/mL
same,MIC,Acinetobacter baumannii [38],128 µg/mL
same,MIC,Acinetobacter baumannii [39],128 µg/mL
same,MIC,Acinetobacter baumannii [40],> 128 µg/mL
same,MIC,Acinetobacter baumannii [41],> 128 µg/mL
same,MIC,Acinetobacter baumannii [42],> 128 µg/mL

# Source: ChEMBL document CHEMBL1255410, “Activity of the investigational fluoroquinolone finafloxacin against ciprofloxacin-sensitive and -resistant Acinetobacter baumannii isolates” (2010)
